Assay results as given in ChEMBL document CHEMBL1147385, “Kinase inhibitors from Polygonum cuspidatum” (J Nat Prod, 1993).
Converted amounts (≈) assume the structure as drawn.

Legend:
[1] = Inhibition of bovine thymus p56LCK; design: species or system Bos taurus
Procedure, shortened: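 Partially purified p56lck from bovine thymus (through butyl-agarose step). Compounds were dissolved in DMSO, with 8% DMSO present in all assays. Emodin served as reference compound.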

Protein kinase C (PKC) = experiment: Inhibition of rat brain PKC
Procedure, shortened: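 Rat brain PKC, partially purified and mainly alpha/beta isoforms, acting on lysine-rich histone (30 μg). Partial activation by phosphatidylserine 8 μg/ml plus TPA 3 nM, no calcium, EGTA present, 20 mM Tris-Cl pH 7.4. Run 10 min at 30°, duplicates. Samples spotted on P81 paper, Cerenkov counted, no-enzyme blanks subtracted. IC50 from logarithmic interpolation over ten-fold dilutions, 0.16–160 μg/ml.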

IC50 [1]	IC50 (Protein kinase C (PKC))	SMILES
2 ×10² ug/ml	2 ×10² ug/ml	OC[C@H]1O[C@@H](Oc2cc(O)cc(/C=C/c3ccc(O)cc3)c2)[C@H](O)[C@@H](O)[C@@H]1O [PICEID]
6 ×10¹ ug/ml	4 ×10¹ ug/ml	Oc1ccc(/C=C/c2cc(O)cc(O)c2)cc1 [RESVERATROL]
–	30 µg/mL (≈ 73.6 µM)	CN1CCN(CCCN2c3ccccc3Sc3ccc(C(F)(F)F)cc32)CC1 [TRIFLUOPERAZINE]
5 ×10² ug/ml	2 ×10² ug/ml	OC[C@H]1O[C@@H](Oc2cc(O)cc(/C=C\c3ccc(O)cc3)c2)[C@H](O)[C@@H](O)[C@@H]1O [Z-PICEID]

The next lines start with the molecule.

SMILES	IC50 [1]	IC50 (Protein kinase C (PKC))
OC[C@H]1O[C@@H](Oc2ccc(/C=C\c3cc(O)cc(O)c3)cc2)[C@H](O)[C@@H](O)[C@@H]1O	> 8 ×10² ug/ml	6 µg/mL (≈ 15.4 µM)
Oc1ccc(/C=C\c2cc(O)cc(O)c2)cc1 [CIS-RESVERATROL]	5 ×10¹ ug/ml	3 ×10¹ ug/ml
Cc1cc(O)c2c(c1)C(=O)c1cc(O)cc(O)c1C2=O [EMODIN]	10 µg/mL (≈ 37 µM)	–
OC[C@H]1O[C@@H](Oc2ccc(/C=C/c3cc(O)cc(O)c3)cc2)[C@H](O)[C@@H](O)[C@@H]1O [GOB C]	2 ×10² ug/ml	3 µg/mL (≈ 7.68 µM)
